# In paper PMC12153341 (Nucleic Acids Research, 2025):
# Several values for one entry are separate records, joined by “and”; a condition that tells them apart may be missing. Identical values can stand only once. Entries after “also recorded” stand apart in the source; their conditions may differ.
# T1: KIF2C Nt (KIF2C1-79) (Homo sapiens, UniProt Q99661)
# T1 sequence (Q99661 1-79): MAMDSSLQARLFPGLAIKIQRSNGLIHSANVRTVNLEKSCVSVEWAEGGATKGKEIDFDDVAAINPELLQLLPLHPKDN
# T2: BRCA2_(48-218) phosphorylated by PLK1 (human, UniProt P51587 48-218, phosphoserine 193, phosphothreonine 207; 15N-labelled)
# T2 sequence (looked up): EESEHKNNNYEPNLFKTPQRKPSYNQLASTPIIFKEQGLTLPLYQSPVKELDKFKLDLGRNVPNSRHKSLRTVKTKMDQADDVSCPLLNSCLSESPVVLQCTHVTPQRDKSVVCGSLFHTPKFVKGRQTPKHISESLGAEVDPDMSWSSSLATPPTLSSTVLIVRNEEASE
# B1: KIF2C N-terminal domain, KIF2C_(1-79) (domain or fragment, human, UniProt Q99661 1-79, looked up)
# chain: MAMDSSLQARLFPGLAIKIQRSNGLIHSANVRTVNLEKSCVSVEWAEGGATKGKEIDFDDVAAINPELLQLLPLHPKDN
# modifications: 15N-labelled where it is the observed protein in NMR
# How the values were obtained:
# [1] = test system: Opto-KIF2C condensates in Flp-In T-REx 293 cells; assay: Opto-KIF2C foci formation; format: cell-based; details: mitotic cells; for number of optogenetic KIF2C condensates formed upon blue light exposure: light ON
# [2] = test system: Opto-KIF2C condensates in Flp-In T-REx 293 cells; format: cell-based
# In short: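 Opto-KIF2C expression induced with 1 μg/ml doxycycline for 16 h in cells plated at ~70% confluency in DMEM. Mitotic arrest used 100 ng/ml nocodazole for 16 h. Condensation induced under 488 nm LEDs at 10 mW/cm2, with 5 min of 4 s light/10 s dark cycles. Cells fixed in 4% PFA 15 min, permeabilized in 0.2% Triton 10 min, blocked in 3% BSA; primary and secondary antibodies 1 h RT each.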
# [3] = test system: proteins in the vicinity of TurboID-Opto-KIF2C condensates, Flp-In T-Rex 293 cells; format: cell-based; details: light OFF and ON conditions
# In short: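 Flp-In T-REx 293 cells stably carrying TurboID-Opto-KIF2C, nocodazole-arrested, at 75% confluence, induced with 6 ng/ml doxycycline for 16 h. Biotin added while cells received 15 min of blue-light cycles (4 s light/30 s dark), or kept dark. Lysates sonicated and cleared; 1 mg protein bound to streptavidin-agarose 3 h at 4°C, stringently washed, boiled in Laemmli buffer. Detection by HRP immunoblot with ECL.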
# [4] = test system: Opto-KIF2C foci in Flp-In T-REx 293 cells; assay: SIM measurement of Opto-KIF2C foci area; format: cell-based; details: mitotic cells, 5 min 488 nm light, about 0.1 μm^2 without nocodazole
# KIF2A Nt (KIF2A1-77) = KIF2A Nt (KIF2A1-77) (Homo sapiens, UniProt O00139); format: binding; details: 15N-labeled KIF2A1-77, molar ratios 1:0 to 1:2, DPBS pH 7.0, 10°C
# KIF2C Nt (KIF2C1-79) = target: T1, KIF2C Nt (KIF2C1-79); format: binding; details: 15N-labeled KIF2C1-79, molar ratios 1:0 to 1:2, DPBS pH 7.0, 10°C
# [5] = target: KIF2C N-terminal domain, KIF2C_(1-79) (human) (UniProt Q99661); assay: ITC
# [6] = target: KIF2A N-terminal domain, KIF2A_(1-77) (human) (UniProt O00139); assay: ITC
# [7] = target: T2, BRCA2_(48-218) phosphorylated by PLK1; assay: NMR titration
# Sequence of KIF2A N-terminal domain, KIF2A_(1-77) (human) (O00139 1-77): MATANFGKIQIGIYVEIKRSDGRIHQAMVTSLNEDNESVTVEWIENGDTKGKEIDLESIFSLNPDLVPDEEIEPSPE
# Sequence of KIF2A Nt (KIF2A1-77) (O00139 1-77): as above
molecule,measurement,setting,value
COc1cc2c(Nc3ccc(NC(=O)c4ccccc4)cc3)ncnc2cc1OCCCN1CCOCC1 [ZM447439],formation of KIF2C condensates formed without light,[1]; light OFF,completely abolished
same,number of optogenetic KIF2C condensates formed upon blue light exposure,[1]; Noc (+),did not change
same,number of optogenetic KIF2C condensates formed upon blue light exposure,[1]; Noc (-),mildly decreased
same,"BRCA2-pT207 in KIF2C condensates (immunofluorescence, co-localization)",[2]; Flp-In T-Rex 293 cells,could not detect; also recorded: abolished
same,PLK1 and PLK1-pT210 within Opto-KIF2C condensates (immunofluorescence),"[2]; mitotic cells, absence or presence of nocodazole",unable to detect
same,abundance of PLK1 in the vicinity of KIF2C condensates,[3],less abundant
COC(=O)Nc1nc2ccc(C(=O)c3cccs3)cc2[nH]1 [nocodazole],area of the Opto-KIF2C condensates,[4],about 0.15 μm^2
"BRCA2_194-214: non-phosphorylated synthetic BRCA2 peptide, residues 194-214 (WSSSLATPPTLSSTVLIVRNE)",binding to KIF2A Nt by NMR chemical shift analysis,KIF2A Nt (KIF2A1-77),did not detect any binding
same,binding to KIF2C Nt by NMR chemical shift analysis,KIF2C Nt (KIF2C1-79),did not detect any binding
BRCA2_(194-214(pT207)) peptide (from UniProt P51587 194-214),Kd,[5],480 nM and 1300 nM
same,dH,[5],-19.1 kcal/mol and -12.1 kcal/mol
same,Kd,[6],600 nM
same,dH,[6],-15.7 kcal/mol and -18.1 kcal/mol
B1,binding result,[7],binds
